Data published in publication PMC8230583 (Polymer Chemistry, 2021).

Test: Critical aggregation concentration by Nile Red fluorimetry
Format: physicochemical
Settings: ratio of CAC in water to CAC in 150 mM NaCl
In short: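 Each compound was dissolved in water or 0.15 M NaCl with mild shaking or sonication, and stocks were equilibrated overnight at room temperature. Diluted samples (pH 4.0–5.5) were equilibrated ≥3 h at room temperature. Nile Red was added from a 1 mg ml−1 acetone stock and samples equilibrated 30 min more. Emission (575–740 nm, excitation 550 nm) was recorded to follow the shift of the Nile Red maximum.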

## FDFF
  CAC in the presence of salt, times lower than in pure water: 1.2 times
